According to ChEMBL document CHEMBL1671809, “Discovery of phosphoric acid mono-{2-[(E/Z)-4-(3,3-dimethyl-butyrylamino)-3,5-difluoro-benzoylimino]-thiazol-3-ylmethyl} ester (Lu AA47070): a phosphonooxymethylene prodrug of a potent and selective hA(2A) receptor antagonist” (J Med Chem, 2011):
pIC50, pKi: −log10 of the molar value.

Columns and labels:
[1] = molecular target: Adenosine receptor A2a (Homo sapiens, UniProt P29274); assay: Displacement of [3H]-ZM241385 from human adenosine A2A receptor expressed in high five cells after 30 mins by scintillation counting
Chain of Adenosine receptor A2a (P29274 whole entry): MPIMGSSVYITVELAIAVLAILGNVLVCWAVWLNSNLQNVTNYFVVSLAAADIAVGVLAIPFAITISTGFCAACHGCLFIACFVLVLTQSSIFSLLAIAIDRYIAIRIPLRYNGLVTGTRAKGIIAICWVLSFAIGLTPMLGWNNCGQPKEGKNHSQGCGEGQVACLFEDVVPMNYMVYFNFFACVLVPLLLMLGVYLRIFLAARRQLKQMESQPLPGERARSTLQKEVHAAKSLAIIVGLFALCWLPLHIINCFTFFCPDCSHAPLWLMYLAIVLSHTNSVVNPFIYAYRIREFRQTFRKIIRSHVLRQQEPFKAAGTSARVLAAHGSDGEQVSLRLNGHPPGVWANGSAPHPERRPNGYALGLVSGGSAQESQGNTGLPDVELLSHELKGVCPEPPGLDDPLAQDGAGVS

[2] = molecular target: T1, Adenosine receptor A1 (Homo sapiens) (UniProt P30542); assay: Displacement of [3H]-DPCPX from human adenosine A1 receptor expressed in CHO cells at 10 uM after 30 mins by scintillation counting; assay type: cell-based
T1 sequence (whole entry): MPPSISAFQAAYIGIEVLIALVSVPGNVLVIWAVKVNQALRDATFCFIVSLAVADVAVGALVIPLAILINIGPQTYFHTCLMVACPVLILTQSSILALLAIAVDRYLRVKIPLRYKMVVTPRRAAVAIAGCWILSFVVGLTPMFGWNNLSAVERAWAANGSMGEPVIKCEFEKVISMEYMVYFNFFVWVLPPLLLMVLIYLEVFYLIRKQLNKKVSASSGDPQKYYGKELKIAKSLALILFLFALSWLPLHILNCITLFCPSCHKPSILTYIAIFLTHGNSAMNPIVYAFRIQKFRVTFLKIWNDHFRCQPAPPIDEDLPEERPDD

[3] = system: Liver microsomes; assay: Intrinsic clearance in human liver microsomes at 1 uM after 60 mins by LC-MS/MS analysis; assay type: ADME, Microsome; conditions: 1 h
How it was run: (§1)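 Compound at 1 μM with human or rat liver microsomes (0.5 mg protein/mL) plus NADPH at 37 C. Samples at 0, 5, 15, 30 and 60 min, quenched with acetonitrile, analysed by LC-MS/MS.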

[4] = system: Liver microsomes; assay: Intrinsic clearance in rat liver microsomes at 1 uM after 60 mins by LC-MS/MS analysis; assay type: ADME, Microsome; conditions: 1 h; how it was run: as §1
[5] = molecular target: T2, Cytochrome P450 1A2 (Homo sapiens, UniProt P05177); assay: Inhibition of recombinant CYP1A2 after 28 mins; assay type: ADME
T2 sequence (P05177 whole entry): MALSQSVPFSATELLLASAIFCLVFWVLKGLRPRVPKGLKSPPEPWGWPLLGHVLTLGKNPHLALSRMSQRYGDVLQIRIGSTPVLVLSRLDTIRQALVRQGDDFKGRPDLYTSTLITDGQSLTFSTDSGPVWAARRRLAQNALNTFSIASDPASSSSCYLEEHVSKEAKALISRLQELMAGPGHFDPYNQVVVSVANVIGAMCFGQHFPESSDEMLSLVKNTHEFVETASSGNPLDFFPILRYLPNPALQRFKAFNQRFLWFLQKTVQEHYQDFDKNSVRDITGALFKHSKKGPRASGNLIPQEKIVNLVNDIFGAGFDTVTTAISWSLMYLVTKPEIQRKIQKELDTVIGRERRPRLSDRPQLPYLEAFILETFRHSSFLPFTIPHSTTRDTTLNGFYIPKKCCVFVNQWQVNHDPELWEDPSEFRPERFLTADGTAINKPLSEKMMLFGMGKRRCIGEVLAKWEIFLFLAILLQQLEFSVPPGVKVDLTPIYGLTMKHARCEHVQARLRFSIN
How it was run: (§2)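 Recombinant CYP supersomes incubated in phosphate buffer with eight compound concentrations (40-0.02 μM) and fluorogenic substrates. CYP1A2: 7-ethoxy-3-cyanocoumarin 10 μM, 28 min. CYP2C19: same substrate 50 μM, 45 min. CYP2D6: AMMC 3 μM, 45 min. CYP3A4: resorufin benzyl ether 100 μM, 30 min. Fluorescent metabolite read; IC50 relative to uninhibited controls.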

[6] = molecular target: Cytochrome P450 2C9 (Homo sapiens, UniProt P11712); assay: Inhibition of recombinant CYP2C9 after 45 mins; assay type: ADME
Chain of Cytochrome P450 2C9 (P11712 whole entry): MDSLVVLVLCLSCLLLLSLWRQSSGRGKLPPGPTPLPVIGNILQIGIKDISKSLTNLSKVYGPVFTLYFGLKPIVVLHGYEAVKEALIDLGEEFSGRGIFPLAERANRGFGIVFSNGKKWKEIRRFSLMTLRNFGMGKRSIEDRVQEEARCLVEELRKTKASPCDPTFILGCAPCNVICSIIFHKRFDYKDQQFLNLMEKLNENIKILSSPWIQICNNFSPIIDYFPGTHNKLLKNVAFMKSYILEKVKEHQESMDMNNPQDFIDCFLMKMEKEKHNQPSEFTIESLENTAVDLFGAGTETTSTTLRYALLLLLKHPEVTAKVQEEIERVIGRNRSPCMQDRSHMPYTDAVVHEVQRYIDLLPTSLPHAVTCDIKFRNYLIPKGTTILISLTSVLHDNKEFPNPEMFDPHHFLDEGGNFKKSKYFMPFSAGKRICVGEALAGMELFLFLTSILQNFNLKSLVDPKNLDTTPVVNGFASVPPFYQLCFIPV

[7] = molecular target: Cytochrome P450 2C19 (Homo sapiens, UniProt P33261); assay: Inhibition of recombinant CYP2C19 after 45 mins; assay type: ADME; how it was run: as §2
Chain of Cytochrome P450 2C19 (P33261 whole entry): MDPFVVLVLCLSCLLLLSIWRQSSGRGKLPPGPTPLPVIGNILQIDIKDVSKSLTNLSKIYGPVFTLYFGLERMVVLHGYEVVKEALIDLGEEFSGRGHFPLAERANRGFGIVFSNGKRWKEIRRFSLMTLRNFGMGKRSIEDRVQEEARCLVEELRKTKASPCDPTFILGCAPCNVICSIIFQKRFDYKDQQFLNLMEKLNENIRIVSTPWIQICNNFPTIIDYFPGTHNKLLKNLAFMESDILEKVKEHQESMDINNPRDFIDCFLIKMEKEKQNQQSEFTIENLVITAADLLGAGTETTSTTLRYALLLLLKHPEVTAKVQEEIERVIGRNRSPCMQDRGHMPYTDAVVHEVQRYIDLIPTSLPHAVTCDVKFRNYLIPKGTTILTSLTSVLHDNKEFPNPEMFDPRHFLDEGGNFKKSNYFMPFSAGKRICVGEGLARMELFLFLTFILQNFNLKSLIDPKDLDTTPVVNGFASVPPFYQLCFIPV

[8] = molecular target: Cytochrome P450 2D6 (Homo sapiens, UniProt P10635); assay: Inhibition of recombinant CYP2D6 after 45 mins; assay type: ADME; how it was run: as §2
Chain of Cytochrome P450 2D6 (P10635 whole entry): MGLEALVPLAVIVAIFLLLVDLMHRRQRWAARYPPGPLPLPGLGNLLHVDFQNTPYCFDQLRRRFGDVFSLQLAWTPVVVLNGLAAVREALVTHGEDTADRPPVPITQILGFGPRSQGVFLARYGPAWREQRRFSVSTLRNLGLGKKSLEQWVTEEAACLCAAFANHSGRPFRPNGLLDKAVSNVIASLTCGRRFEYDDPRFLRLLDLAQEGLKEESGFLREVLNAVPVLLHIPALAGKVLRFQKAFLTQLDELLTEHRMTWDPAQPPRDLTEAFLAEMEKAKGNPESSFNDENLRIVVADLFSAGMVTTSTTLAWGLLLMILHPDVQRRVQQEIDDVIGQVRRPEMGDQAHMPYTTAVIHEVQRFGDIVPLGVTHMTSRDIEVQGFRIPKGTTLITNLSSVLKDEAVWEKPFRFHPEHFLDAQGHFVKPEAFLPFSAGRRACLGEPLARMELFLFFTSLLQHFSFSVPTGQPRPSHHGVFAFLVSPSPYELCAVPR

[9] = molecular target: Cytochrome P450 3A4 (Homo sapiens, UniProt P08684); assay: Inhibition of recombinant CYP3A4 after 30 mins; assay type: ADME
Chain of Cytochrome P450 3A4 (P08684 whole entry): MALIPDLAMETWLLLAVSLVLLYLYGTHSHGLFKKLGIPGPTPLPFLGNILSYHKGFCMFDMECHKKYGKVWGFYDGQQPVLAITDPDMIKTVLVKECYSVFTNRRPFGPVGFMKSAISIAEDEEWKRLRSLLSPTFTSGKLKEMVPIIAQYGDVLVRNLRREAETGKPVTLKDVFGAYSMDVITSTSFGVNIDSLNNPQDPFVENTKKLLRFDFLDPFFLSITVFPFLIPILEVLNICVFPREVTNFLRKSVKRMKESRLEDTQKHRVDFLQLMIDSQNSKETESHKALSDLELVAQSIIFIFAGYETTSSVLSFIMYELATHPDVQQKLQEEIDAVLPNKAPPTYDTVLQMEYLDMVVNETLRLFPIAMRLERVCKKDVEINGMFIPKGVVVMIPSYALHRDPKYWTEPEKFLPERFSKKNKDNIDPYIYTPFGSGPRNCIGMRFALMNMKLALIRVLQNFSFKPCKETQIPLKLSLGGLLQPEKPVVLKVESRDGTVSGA
How it was run: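 Recombinant CYP supersomes incubated in phosphate buffer with eight compound concentrations (40-0.02 μM) and fluorogenic substrates. CYP3A4: resorufin benzyl ether 100 μM, 30 min. Fluorescent metabolite read; IC50 relative to uninhibited controls.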

[10] = system: Caco-2; assay: Efflux ratio of permeability from basolateral to apical over apical to basolateral side in human Caco2 cells after 21 to 28 days by LC-MS/MS analysis
[11] = system: Mus musculus; assay: Reversal of haloperidol-induced hypolocomotion in po dosed NMRI mouse administered 30 mins before haloperidol challenge measured for 20 mins; assay type: functional
How it was run: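 Male NMRI mice (n = 8/group) were given compound po in 25% cremophor/saline, then haloperidol 0.63 mg/kg sc 30 min later. After 15 min they went into photocell activity boxes, and locomotion was recorded for 20 min. ED50 by sigmoidal fit with top 100 and bottom 0.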

[12] = molecular target: T1, Adenosine receptor A1 (Homo sapiens); assay: Displacement of [3H]-DPCPX from human adenosine A1 receptor expressed in CHO cells at 2000 nM after 30 mins by scintillation counting
[13] = molecular target: T3, Adenosine receptor A1 (Homo sapiens, UniProt P30542); assay: Displacement of [3H]-DPCPX from human adenosine A1 receptor expressed in CHO cells after 30 mins by scintillation counting; assay type: cell-based
T3 sequence (P30542 whole entry): T1 sequence (whole entry)
How it was run: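 CHO-hA1 membranes at 10.8 μg protein/well, pretreated with adenosine deaminase (2 U/mL, 30 min, 37 C), were incubated with 1 nM [3H]-DPCPX in 50 mM Tris/HCl pH 7.4 for 30 min at 25 C across 10 compound concentrations. Filtration on PEI-soaked GF/B, scintillation counting. Nonspecific binding by CGS15943. Ki by Cheng-Prusoff. Means of ≥2 determinations.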

[14] = species: Homo sapiens; assay: Selectivity ratio of Ki for human adenosine A1 receptor to Ki for human adenosine A2A receptor

Structure (SMILES)	pKi [1]	inhibition [2]	CL [3]	CL [4]	pIC50 [5]	pIC50 [6]	pIC50 [7]	pIC50 [8]	pIC50 [9]	Ratio [10]	ED50 [11]	inhibition [12]	pKi [13]	Ratio Ki [14]
CC(C)C(=O)Nc1ccc(C(=O)Nc2nccs2)cc1	6.52	–	–	–	–	–	–	–	–	–	–	–	–	–
CC(C)(C)CC(=O)Nc1ccc(C(=O)Nc2nccs2)cc1	7.44	39%	0.7 L/min	11 mL/min	< 4.40	< 4.40	< 4.40	< 4.40	< 4.40	0.7	–	–	–	–
COCCOc1ccc(N2CCN(CCn3ncc4c3nc(N)n3nc(-c5ccco5)nc43)CC2)cc1 [PRELADENANT]	–	–	–	–	< 4.40	–	< 4.40	< 4.40	–	1.1	0.4 mg/kg	30%	–	–
CC(C)(C)CC(=O)Nc1ccc(C(=O)Nc2nccs2)cc1F	8.04	–	–	–	–	–	–	–	–	–	–	–	6.19	71
CC(C)(C)CC(=O)Nc1ccc(C(=O)Nc2nccs2)cc1Cl	7.66	–	–	–	–	–	–	–	–	–	–	–	6.68	10
Cc1ccccc1C(=O)Nc1ccc(C(=O)Nc2nccs2)cc1	6.66	47%	0.5 L/min	5 mL/min	< 4.40	< 4.40	4.64	< 4.40	5.85	0.8	–	–	–	–
